# According to ChEMBL document CHEMBL1141258, “Prismatomerin, a new iridoid from Prismatomeris tetrandra. Structure elucidation, determination of absolute configuration, and cytotoxicity” (J Nat Prod, 2007):
# Calls of active or inactive are those of the source. No cut-off for these calls is given here.
# Assays:
# [1] = test system: MDA-MB-231; experiment: Growth inhibition of human MDA-MB-231 cells after 48 hrs by SRB assay; type: functional; conditions: MDA-MB-231, 48 h
# In short: (§1)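 NCI 60 human tumour cell line in vitro anticancer screen, run at NCI. Compound tested at a minimum of five concentrations in 10-fold dilutions per cell line.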
# [2] = test system: MCF7; experiment: Growth inhibition of human MCF7 cells after 48 hrs by SRB assay; type: functional; conditions: MCF7, 48 h
# In short: (§2)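 Run at NCI in the 60-human-tumor-cell-line anticancer screen. Each compound was tested at a minimum of five concentrations at 10-fold dilutions.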
# [3] = test system: EKVX; experiment: Growth inhibition of human EKVX cells after 48 hrs by SRB assay; type: functional; in short: as §1
# [4] = Growth inhibition of human OVACAR3 cells after 48 hrs by SRB assay; type: functional; conditions: OVACAR3, 48 h; in short: as §2
# [5] = test system: BT-549; experiment: Growth inhibition of human BT549 cells after 48 hrs by SRB assay; type: functional; in short: as §2
# [6] = test system: M14; experiment: Growth inhibition of human M14 cells after 48 hrs by SRB assay; type: functional; in short: as §2
# [7] = test system: L929; experiment: Antiproliferative activity against mouse L929 cells after 5 days by SRB assay; type: cell-based; conditions: L929, 120 h
# [8] = test system: ACHN; experiment: Growth inhibition of human ACHN cells after 48 hrs by SRB assay; type: functional; in short: as §1
# [9] = test system: MOLT-4; experiment: Growth inhibition of human MOLT4 cells after 48 hrs by SRB assay; type: functional; conditions: MOLT-4, 48 h; in short: as §2
# [10] = test system: CAKI-1; experiment: Growth inhibition of human CAKI1 cells after 48 hrs by SRB assay; type: functional; conditions: CAKI-1, 48 h; in short: as §2
# [11] = test system: PC-3; experiment: Growth inhibition of human PC3 cells after 48 hrs by SRB assay; type: functional; conditions: PC-3, 48 h; in short: as §1
# [12] = test system: A549; experiment: Antiproliferative activity against human A549 cells after 5 days by MTT assay; conditions: A549, 120 h
# [13] = test system: CCRF-CEM; experiment: Growth inhibition of human CCRF-CEM cells after 48 hrs by SRB assay; type: functional; in short: as §1
# [14] = test system: LOX IMVI; experiment: Growth inhibition of human LOXIMVI cells after 48 hrs by SRB assay; type: functional; in short: as §2
# [15] = test system: NCI-H23; experiment: Growth inhibition of human NCIH23 cells after 48 hrs by SRB assay; type: functional; conditions: NCI-H23, 48 h; in short: as §1
# [16] = test system: HOP-62; experiment: Growth inhibition of human HOP62 cells after 48 hrs by SRB assay; type: functional; conditions: HOP-62, 48 h; in short: as §2
# [17] = test system: Hs-578T; experiment: Growth inhibition of human HS578T cells after 48 hrs by SRB assay; type: functional; in short: as §1
# [18] = test system: SW-620; experiment: Growth inhibition of human SW620 cells after 48 hrs by SRB assay; type: functional; conditions: SW-620, 48 h; in short: as §1
# [19] = Antiproliferative activity against human KB31 cells after 5 days by MTT assay; conditions: KB 3-1, 120 h
# [20] = test system: NCI-H460; experiment: Growth inhibition of human NCI-H460 cells after 48 hrs by SRB assay; type: functional; conditions: NCI-H460, 48 h; in short: as §1
# [21] = test system: DU-145; experiment: Growth inhibition of human DU145 cells after 48 hrs by SRB assay; type: functional; in short: as §2
# [22] = test system: SK-MEL-28; experiment: Growth inhibition of human SK-MEL28 cells after 48 hrs by SRB assay; type: functional; conditions: SK-MEL-28, 48 h; in short: as §1
# [23] = test system: U-251; experiment: Growth inhibition of human U251 cells after 48 hrs by SRB assay; type: functional; conditions: U-251, 48 h; in short: as §2
# [24] = test system: SF-268; experiment: Growth inhibition of human SF268 cells after 48 hrs by SRB assay; type: functional; conditions: SF-268, 48 h; in short: as §2
# [25] = test system: UO-31; experiment: Growth inhibition of human UO31 cells after 48 hrs by SRB assay; type: functional; conditions: UO-31, 48 h; in short: as §1
# [26] = test system: SNB-75; experiment: Growth inhibition of human SNB75 cells after 48 hrs by SRB assay; type: functional; in short: as §1
# [27] = read-out: Log LC50 (the source's name) (converted)
smiles,measurement,setting,value
COC(=O)C1=CO[C@@H]2O[C@H]3/C(=C\c4ccc(O)cc4)C(=O)O[C@]34C=C[C@H]1[C@H]24 [PRISMATOMERIN],GI50,[1],0.162 µM
same,CC50,[1]; [27],0.851 µM
same,GI50,[2],0.12 µM
same,CC50,[2]; [27],> 100 µM
same,TGI,[2]; read-out: Log TGI (converted),1 µM
same,GI50,[3],0.355 µM
same,CC50,[3]; [27],40.7 µM
same,GI50,[4],0.49 µM
same,CC50,[4]; [27],1.7 µM
same,TGI,[4]; read-out: Log TGI (converted),0.562 µM
same,Activity,[5],inactive
same,GI50,"[5]; BT-549, 48 h",0.151 µM
same,Activity,[6],inactive
same,GI50,"[6]; M14, 48 h",0.162 µM
same,IC50,[7],0.21 µM
same,GI50,[8],< 0.01 µM
same,CC50,[8]; [27],2.09 µM
same,GI50,[9],< 0.01 µM
same,GI50,[10],0.126 µM
same,CC50,[10]; [27],8.71 µM
same,TGI,[10]; read-out: Log TGI (converted),0.501 µM
same,GI50,[11],0.17 µM
same,CC50,[11]; [27],3.02 µM
same,IC50,[12],1.41 µM
same,GI50,[13],0.038 µM
same,CC50,[13]; [27],> 100 µM
same,GI50,[14],0.0209 µM
same,CC50,[14]; [27],0.708 µM
same,TGI,[14]; read-out: Log TGI (converted),0.24 µM
same,GI50,[15],0.186 µM
same,CC50,[15]; [27],0.933 µM
same,GI50,[16],0.263 µM
same,CC50,[16]; [27],2.82 µM
same,TGI,[16]; read-out: Log TGI (converted),0.708 µM
same,GI50,[17],0.257 µM
same,CC50,[17]; [27],> 100 µM
same,GI50,[18],< 0.01 µM
same,CC50,[18]; [27],> 100 µM
same,IC50,[19],0.41 µM
same,GI50,[20],0.24 µM
same,CC50,[20]; [27],> 100 µM
same,Activity,[21],inactive
same,GI50,"[21]; DU-145, 48 h",0.115 µM
same,GI50,[22],0.316 µM
same,CC50,[22]; [27],> 100 µM
same,GI50,[23],0.295 µM
same,CC50,[23]; [27],60.3 µM
same,TGI,[23]; read-out: Log TGI (converted),0.955 µM
same,GI50,[24],0.263 µM
same,CC50,[24]; [27],63.1 µM
same,TGI,[24]; read-out: Log TGI (converted),0.759 µM
same,GI50,[25],0.12 µM
same,CC50,[25]; [27],0.813 µM
same,Activity,[26],inactive
same,CC50,"[26]; SNB-75, 48 h, read-out: Log LC50 (the source's name) (converted)",> 100 µM
